In ChEMBL document CHEMBL4038310, “Scaffold Hopping and Optimization of Maleimide Based Porcupine Inhibitors” (J Med Chem, 2017):
In brackets after ≈: the same amount, converted by molar mass.

Assays:
[1] = Thermodynamic solubility of compound at pH 4; format: physicochemical; conditions: buffer, read-out: Therm_solubility
[2] = Thermodynamic solubility of compound at pH 7.4; format: physicochemical; conditions: buffer, read-out: Therm_solubility
[3] = Tmax in CD1 mouse at 5 mg/kg administered as single dose via oral gavage after 24 hrs by LC/MS analysis; format: ADME, organism-based; conditions: in vivo
Outline: (§1)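 Female CD-1 mice, 6-8 weeks, 26 ± 3 g; single oral gavage dose of 5 mg/kg; three mice per time point. Sampling by cardiac puncture after CO2 euthanasia at pre-dose and from 5 or 10 min up to 24 h into K3EDTA. Plasma was extracted with acetonitrile/formic acid, carbamazepine internal standard, and analysed by LC-MS/MS (ESI+, MRM). Parameters were derived non-compartmentally.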

[4] = Cmax in CD1 mouse at 5 mg/kg administered as single dose via oral gavage after 24 hrs by LC/MS analysis; format: ADME, organism-based; set-up: dose 5 mg/kg, route oral; conditions: in vivo; outline: as §1
[5] = AUC in Sprague-Dawley rat at 10 mg/kg, po; format: ADME, organism-based; conditions: in vivo
Outline: (§2)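 Male Sprague Dawley rats received a single oral dose of 10 mg/kg. A plasma concentration-time profile was obtained, and PK parameters were calculated by the non-compartmental method.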

[6] = Bioavailability in Sprague-Dawley rat plasma at 2 mg/kg, iv; format: ADME, organism-based
Outline: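 Male Sprague Dawley rats were given a 2 mg/kg intravenous dose and compared with a 10 mg/kg oral dose. Absolute F = (AUC0-inf po/AUC0-inf iv) × (dose iv/dose po) × 100.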

Mus musculus = experiment: Bioavailability in CD1 mouse at 1 mg/kg, iv administered as single dose after 24 hrs by LC/MS analysis; format: ADME, organism-based; conditions: in vivo
Outline: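 Female CD-1 mice received a single 1 mg/kg tail-vein dose, with three mice per time point and plasma sampled up to 24 h. Quantitation was by LC-MS/MS against standards in blank mouse plasma. Absolute oral F = (AUC0-inf po/AUC0-inf iv) × (dose iv/dose po) × 100, using the 5 mg/kg oral gavage arm.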

[7] = Cmax in Sprague-Dawley rat at 10 mg/kg, po; format: ADME, organism-based; set-up: dose 10 mg/kg, route oral; conditions: in vivo; outline: as §2

solubility thermodynamic [1]	solubility thermodynamic [2]	Tmax [3]	Cmax [4]	Structure (SMILES)	other results
> 41 µg/mL	11.1 µg/mL (≈ 26.5 µM)	30 min	1190 ng/mL	Cc1ccc(-c2ccc(NC(=O)CN3CCCC4=C3C(=O)N(C3CC3)C4=O)nn2)cn1	–
> 194 µg/mL	35.5 µg/mL (≈ 90.5 µM)	10.2 min	1050 ng/mL	Cc1ccc(-c2ccc(NC(=O)CN3CCCC4=C3C(=O)N(C)C4=O)nn2)cn1	–
141 µg/mL (≈ 349 µM)	60 µg/mL (≈ 148 µM)	30 min	4030 ng/mL	O=C(CN1CCCC2=C1C(=O)N(C1CC1)C2=O)Nc1ccc(-c2cccnc2)nn1	AUC [5]: 81200 ng·h/mL; bioavailability [6]: 81%; F (Mus musculus): 100%; Cmax [7]: 17300 ng/mL
–	3.34 µg/mL (≈ 8.85 µM)	–	–	CN1C(=O)C2=C(C1=O)N(CC(=O)Nc1ccc(-c3ccccc3)nn1)CCC2	–
–	0.42 µg/mL (≈ 1.11 µM)	–	–	CN1C(=O)c2cccc(CC(=O)Nc3ccc(-c4nccs4)cc3)c2C1=O	–
13.9 µg/mL (≈ 36.7 µM)	9.5 µg/mL (≈ 25.1 µM)	120 min	759 ng/mL	CN1C(=O)C2=C(C1=O)N(CC(=O)Nc1ccc(-c3cccnc3)nn1)CCC2	–
–	13 µg/mL (≈ 34.6 µM)	–	–	CN1C(=O)C2=C(C1=O)N(CC(=O)Nc1ccc(-c3cccnc3)nc1)CCC2	–
–	0.75 µg/mL (≈ 1.99 µM)	–	–	CN1C(=O)C2=C(C1=O)N(CC(=O)Nc1ccc(-c3ccccc3)nc1)CCC2	–
1.1 µg/mL (≈ 2.88 µM)	1.26 to 1.3 µg/mL (≈ 3.29 to 3.4 µM)	–	–	CN1C(=O)C2=C(C1=O)N(CC(=O)Nc1ccc(-c3nccs3)cc1)CCC2	–
13.8 µg/mL (≈ 32.7 µM)	14.9 µg/mL (≈ 35.3 µM)	30 min	3290 ng/mL	O=C(CN1CCCC2=C1C(=O)N(C1CC1)C2=O)Nc1ccc(-c2cncc(F)c2)nn1	–
–	2.1 µg/mL (≈ 5.59 µM)	–	–	CN1C(=O)C2=C(C1=O)N(CC(=O)Nc1ccc(-c3ccccc3)cc1)CCC2	–
82 µg/mL (≈ 207 µM)	41 µg/mL (≈ 103 µM)	120 min	845 ng/mL	CN1C(=O)C2=C(C1=O)N(CC(=O)Nc1ccc(-c3cncc(F)c3)nn1)CCC2	–
–	0.24 µg/mL (≈ 0.638 µM)	–	–	CN1C(=O)C2=C(C1=O)N(CC(=O)Nc1ccc(-c3ccccc3)cn1)CCC2	–
